ChEMBL document CHEMBL5108074 (J Med Chem, 2022)
In brackets after ≈: the same amount, converted by molar mass. Blank lines part the entries; values can stand above or below the compound they belong to.

Key:
[1] = target: T1, Plasma kallikrein (Homo sapiens, UniProt P03952); assay: Inhibition of human plasma kallikrein using H-D-Pro-Phe-Arg-AFC as flurogenic substrate preincubated for 5 mins followed by substrate addition by fluorometer analysis; format: cell-free
[2] = Kinetic solubility of the compound in 0.1N HCl
[3] = Metabolic stability in human liver microsomes assessed as intrinsic clearance per mg of protein measured upto 60 mins in presence of NADPH regenerating system by LC-MS/MS analysis; format: ADME, Microsome; details: for microsomal intrinsic clearance: microsomes, 1 h
[4] = Kinetic solubility of the compound in aqueous assay buffer at pH 7.7
[5] = target: T1, Plasma kallikrein; assay: Inhibition of human plasma kallikrein using H-D-Pro-Phe-Arg-AFC as flurogenic substrate at 100 nM preincubated for 5 mins followed by substrate addition by fluorometer analysis relative to control; format: cell-free
In short: (§1)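 Crude library compounds (unpurified, dissolved in DMSO) were screened twice, once at each of the single concentrations. Human plasma kallikrein was preincubated with compound for 5 min, then H-D-Pro-Phe-Arg-AFC was added. Activity was followed as the kinetic rate of fluorogenic substrate cleavage, and percent inhibition was calculated relative to control.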

[6] = target: T1, Plasma kallikrein; assay: Inhibition of human plasma kallikrein using H-D-Pro-Phe-Arg-AFC as flurogenic substrate at 1000 nM preincubated for 5 mins followed by substrate addition by fluorometer analysis relative to control; format: cell-free; in short: as §1
[7] = Apparent permeability of the compound across apical side to basolateral side in human Caco-2 cells incubated for 1 hr by LC-MS/MS analysis; details: for Papp: caco-2, 1 h
[8] = Thermodynamic solubility of the compound in FaSSGF at 1 mg/ml at pH 1.6 measured after 4 hrs; format: physicochemical; details: FaSSGF, pH 1.6, read-out: Therm_solubility
In short: (§2)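 Compound (nominal 1 or 100 mg/mL as free base) added to biorelevant medium preheated to 37 °C: FaSSGF at pH 1.6 or FaSSIF at pH 6.5. Vortexed, then shaken 4 h at 37 °C (~500 rpm). Centrifuged at 15000g for 10 min at 37 °C. Supernatant diluted and quantified against calibration standards. Crystalline material used where stated.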

[9] = Clearance in Sprague-Dawley rat assessed as liver blood flow at 1 mg/kg, iv measured upto 24 hrs by LC-MS analysis; format: ADME, organism-based; details: in vivo
In short: (§3)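 Male Sprague-Dawley rats, two per route, single dose. IV: 1 mg/kg given as 1 mL/kg of a nominal 1 mg/mL formulation in vehicle. PO: 10 mg/kg given as 5 mL/kg of a 2 mg/mL formulation. PK parameters from noncompartmental analysis. Clearance expressed relative to rat liver blood flow of 80 mL/min/kg.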

[10] = Thermodynamic solubility of the compound in FaSSIF at 1 mg/ml at pH 6.5 measured after 4 hrs; format: physicochemical; details: simulated gi fluid, pH 6.5, 4 h; in short: as §2
[11] = Half life in Sprague-Dawley rat at 10 mg/kg, po and 1 mg/kg, iv measured upto 24 hrs by LC-MS analysis; format: ADME, organism-based; details: in vivo; in short: as §3
[12] = Clearance in Sprague-Dawley rat blood at 1 mg/kg, iv measured upto 24 hrs by LC-MS analysis; format: ADME, organism-based; details: whole blood; in short: as §3
[13] = Oral bioavailability in Sprague-Dawley rat at 10 mg/kg measured upto 24 hrs by LC-MS analysis; format: ADME, organism-based; details: in vivo; in short: as §3

T1 sequence (P03952 20-390 limits assumed): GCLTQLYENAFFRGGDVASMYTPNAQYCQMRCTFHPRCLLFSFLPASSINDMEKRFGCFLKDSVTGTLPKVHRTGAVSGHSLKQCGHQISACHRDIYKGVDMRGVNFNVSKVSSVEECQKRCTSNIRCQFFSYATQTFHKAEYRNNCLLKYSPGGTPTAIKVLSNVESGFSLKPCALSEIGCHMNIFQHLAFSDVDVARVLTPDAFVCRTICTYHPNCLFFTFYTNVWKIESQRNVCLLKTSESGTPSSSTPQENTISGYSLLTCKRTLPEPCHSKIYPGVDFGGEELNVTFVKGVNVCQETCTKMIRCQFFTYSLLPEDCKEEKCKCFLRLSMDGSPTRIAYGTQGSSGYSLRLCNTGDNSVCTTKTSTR
T1 sequence (P03952 391-638 limits assumed): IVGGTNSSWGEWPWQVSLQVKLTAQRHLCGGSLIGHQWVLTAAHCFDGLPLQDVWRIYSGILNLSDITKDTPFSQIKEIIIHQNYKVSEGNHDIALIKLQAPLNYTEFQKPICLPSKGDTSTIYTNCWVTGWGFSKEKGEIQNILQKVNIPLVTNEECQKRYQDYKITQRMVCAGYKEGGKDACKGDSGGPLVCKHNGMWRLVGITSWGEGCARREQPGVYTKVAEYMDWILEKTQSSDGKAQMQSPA

Structure (SMILES): Cc1cc(C(=O)NCc2ccc(CN)cc2)c(C)n1Cc1cccs1
IC50 [1]: 2700 nM

solubility kinetic [2]: > 120 µg/mL
microsomal intrinsic clearance [3]: 120 µL/min
solubility kinetic [4]: > 120 µg/mL
Structure (SMILES): COCc1nn(Cc2ccc(Cn3ccccc3=O)cc2)cc1C(=O)NCc1c(Cl)ccc(OC)c1F

Structure (SMILES): Cc1cc(C(=O)NCc2ccc(CN)cc2)c(C)n1Cc1cccc(-c2cccnc2)n1
IC50 [1]: 580 nM

solubility kinetic [2]: > 120 µg/mL
solubility kinetic [4]: > 120 µg/mL
Structure (SMILES): COCc1nn(Cc2ccc(Cn3ccccc3=O)cc2)cc1C(=O)NCc1cccc(O)c1F

Structure (SMILES): Cc1cnn(Cc2ccc(Cn3c(C)cc(C(=O)NCc4ccc(CN)cc4)c3C)cc2)c1
IC50 [1]: 65 nM

Structure (SMILES): COCc1nn(Cc2ccc(Cn3ccccc3=O)cc2)cc1C(=O)NCc1ncc(C)c(OC)c1C
IC50 [1]: 37 nM

Structure (SMILES): COCc1nn(Cc2ccc(Cn3ccccc3=O)cc2)cc1C(=O)NCc1sccc1Cl
IC50 [1]: 210 nM

Structure (SMILES): COCc1nn(Cc2ccc(Cn3ccccc3=O)cc2)cc1C(=O)NCc1ncc(Cl)cc1C#N
IC50 [1]: 250 nM

Structure (SMILES): O=C(NCc1c(F)cccc1F)c1cnn(Cc2ccc(Cn3ccccc3=O)cc2)c1
IC50 [1]: 62 nM
inhibition [5]: 47%
inhibition [6]: 88%

Structure (SMILES): Cc1cc(C(=O)NCc2ccc(CN)cc2)c(C)n1Cc1ccc(-c2ccccc2)cc1
IC50 [1]: 5600 nM

Structure (SMILES): COCc1nn(Cc2ccc(Cn3ccccc3=O)cc2)cc1C(=O)NCc1nccc(OC(C)C)c1F
IC50 [1]: 2400 nM

Structure (SMILES): COCc1nn(Cc2ccc(Cn3ccccc3=O)cc2)cc1C(=O)NCc1cccc(OC)c1F
IC50 [1]: 17 nM
Papp [7]: 25 10^-6 cm/s
solubility kinetic [2]: > 120 µg/mL
microsomal intrinsic clearance [3]: 45 µL/min
solubility kinetic [4]: > 120 µg/mL

inhibition [5]: 13%
inhibition [6]: 59%
Structure (SMILES): O=C(NCc1ccccc1F)c1cnn(Cc2ccc(Cn3ccccc3=O)cc2)c1

Structure (SMILES): COc1ccc(F)c(CNC(=O)c2cnn(Cc3ccc(Cn4ccccc4=O)cc3)c2)c1F
IC50 [1]: 3 nM
microsomal intrinsic clearance [3]: 36 µL/min

solubility kinetic [2]: > 120 µg/mL
solubility kinetic [4]: > 120 µg/mL
Structure (SMILES): COCc1nn(Cc2ccc(Cn3ccccc3=O)cc2)cc1C(=O)NCc1cc(OC)ccc1F

Structure (SMILES): COCc1nn(Cc2ccc(Cn3ccccc3=O)cc2)cc1C(=O)NCc1nccc(C)c1F
IC50 [1]: 140 nM

Structure (SMILES): Cc1cc(C(=O)NCc2ccc(CN)cc2)c(C)n1CCCCCc1ccccc1
IC50 [1]: 3800 nM

Structure (SMILES): N=C(N)c1ccc(CNC(=O)c2cnn(Cc3ccccc3)c2)cc1
IC50 [1]: 62 nM

solubility kinetic [2]: 29 µg/mL (≈ 59.4 µM)
solubility kinetic [4]: > 120 µg/mL
Structure (SMILES): CCc1cccc(CNC(=O)c2cn(Cc3ccc(Cn4ccccc4=O)cc3)nc2COC)c1F

inhibition [5]: 17%
inhibition [6]: 72%
Structure (SMILES): COc1ccc(CNC(=O)c2cnn(Cc3ccc(Cn4ccccc4=O)cc3)c2)cc1

Structure (SMILES): COCc1nn(Cc2ccc(Cn3ccccc3=O)cc2)cc1C(=O)NCc1nc(C)ccc1F
IC50 [1]: 900 nM

Structure (SMILES): COCc1nn(Cc2ccc(Cn3ccccc3=O)cc2)cc1C(=O)NCc1nccc(C)c1Cl
IC50 [1]: 300 nM

IC50 [1]: > 10000 nM
Structure (SMILES): Cc1cc(C(=O)NCc2ccc(CN)cc2)c(C)n1CCc1ccccc1

Structure (SMILES): COCc1nn(Cc2ccc(Cn3ccccc3=O)cc2)cc1C(=O)NCc1nccc(Cl)c1F
IC50 [1]: 93 nM

Structure (SMILES): Cc1cc(C(=O)NCc2ccc(CN)cc2)c(C)n1Cc1ccccc1
IC50 [1]: 3700 nM

Structure (SMILES): COCc1nn(Cc2ccc(Cn3ccccc3=O)cc2)cc1C(=O)NCc1nccc(OC)c1C
IC50 [1]: 4.1 nM
solubility thermodynamic at 4 h [8]: 970 µg/mL (≈ 1990 µM)
LBF [9]: 44%
Therm_solubility [10]: 0.11 mg/mL
t1/2 [11]: 1 h
clearance [12]: 35 mL/min/kg
F [13]: 31%

Structure (SMILES): Cc1cc(C(=O)NCc2ccc(CN)cc2)c(C)n1CCCc1ccccc1
IC50 [1]: 4800 nM

Structure (SMILES): Cc1cc(C(=O)NCc2ccc(CN)cc2)c(C)n1CCCCc1ccccc1
IC50 [1]: 920 nM

Papp A→B at 1 h ([7]; Caco-2): 2 ×10⁻⁶ cm/s
microsomal CLint ([3]; liver microsomes, read-out: CLH): 37 µL/min/mg
Structure (SMILES): Nc1cccc2cc(CNC(=O)c3cnn(Cc4ccc(Cn5ccccc5=O)cc4)c3)ccc12

Structure (SMILES): Cc1cc(C(=O)NCc2ccc(C(=N)N)cc2)c(C)n1Cc1ccccc1
IC50 [1]: 5.5 nM

Structure (SMILES): Cc1cc(C(=O)NCc2ccc(CN)cc2)c(C)n1Cc1cc(-c2ccccc2)cs1
IC50 [1]: 570 nM

inhibition [5]: 12%
inhibition [6]: 67%
Structure (SMILES): O=C(NCc1ccccc1Cl)c1cnn(Cc2ccc(Cn3ccccc3=O)cc2)c1

Structure (SMILES): COc1ccnc(CNC(=O)c2cnn(Cc3ccc(Cn4ccccc4=O)cc3)c2)c1F
IC50 [1]: 5.1 nM
microsomal intrinsic clearance [3]: 2 µL/min

Structure (SMILES): Cc1cc(C(=O)NCc2ccc(CN)cc2)c(C)n1Cc1csc(-c2ccccc2)c1
IC50 [1]: 600 nM

Structure (SMILES): Cc1cccc(C)c1CNC(=O)c1cnn(Cc2ccc(Cn3ccccc3=O)cc2)c1
IC50 [1]: 68 nM
inhibition [5]: 53%
inhibition [6]: 89%

Structure (SMILES): COCc1nn(Cc2ccc(Cn3ccccc3=O)cc2)cc1C(=O)NCc1cnccc1C(F)(F)F
IC50 [1]: 460 nM

inhibition [5]: 11%
inhibition [6]: 63%
Structure (SMILES): COc1ccccc1CNC(=O)c1cnn(Cc2ccc(Cn3ccccc3=O)cc2)c1

Structure (SMILES): Cc1cc(C(=O)NCc2ccc(CN)cc2)c(C)n1Cc1csc(Cc2ccccc2)n1
IC50 [1]: 2700 nM

inhibition [5]: 13%
inhibition [6]: 60%
Structure (SMILES): O=C(NCc1ccc(Cl)cc1)c1cnn(Cc2ccc(Cn3ccccc3=O)cc2)c1

Structure (SMILES): O=C(NCc1c(F)cccc1C(F)(F)F)c1cnn(Cc2ccc(Cn3ccccc3=O)cc2)c1
IC50 [1]: 7.8 nM
inhibition [5]: 83%
inhibition [6]: 97%

inhibition [5]: 20%
inhibition [6]: 74%
Structure (SMILES): O=C(NCc1cccc(Cl)c1)c1cnn(Cc2ccc(Cn3ccccc3=O)cc2)c1

Structure (SMILES): Cc1cc(C(=O)NCc2ccc(CN)cc2)c(C)n1Cc1cccc(-c2ccccc2)c1
IC50 [1]: 730 nM

Structure (SMILES): COCc1nn(Cc2ccc(Cn3ccccc3=O)cc2)cc1C(=O)NCc1cc(C)[nH]n1
IC50 [1]: 220 nM

Structure (SMILES): Cc1cc(C(=O)NCc2ccc(CN)cc2)c(C)n1Cc1csc(-c2ccccc2)n1
IC50 [1]: 72 nM

inhibition [5]: 11%
inhibition [6]: 57%
Structure (SMILES): Cc1cccc(CNC(=O)c2cnn(Cc3ccc(Cn4ccccc4=O)cc3)c2)c1

inhibition [5]: 0%
inhibition [6]: 29%
Structure (SMILES): O=C(NCc1ccccc1)c1cnn(Cc2ccc(Cn3ccccc3=O)cc2)c1

Structure (SMILES): Cc1ccc(CNC(=O)c2cnn(Cc3ccc(Cn4ccccc4=O)cc3)c2)cc1
IC50 [1]: 88 nM
inhibition [5]: 36%
inhibition [6]: 84%

Structure (SMILES): COc1cccc(CNC(=O)c2cnn(Cc3ccc(Cn4ccccc4=O)cc3)c2)c1
IC50 [1]: 90 nM
inhibition [5]: 35%
inhibition [6]: 83%

Structure (SMILES): COCc1nn(Cc2ccc(Cn3ccccc3=O)cc2)cc1C(=O)NCc1cc[nH]n1
IC50 [1]: 570 nM

Structure (SMILES): Cc1cc(C(=O)NCc2ccc(CN)cc2)c(C)n1Cc1coc(-c2ccccc2)n1
IC50 [1]: 480 nM

Structure (SMILES): COc1ccc(F)c(CNC(=O)c2cn(Cc3ccc(Cn4ccccc4=O)cc3)nc2CN(C)C)c1F
IC50 [1]: 6.3 nM
Papp [7]: 14 10^-6 cm/s
microsomal intrinsic clearance [3]: 280 µL/min

Structure (SMILES): COCc1nn(Cc2ccc(Cn3ccccc3=O)cc2)cc1C(=O)NCc1ncc(F)cc1F
IC50 [1]: 2220 nM

Structure (SMILES): CCOc1ccnc(CNC(=O)c2cn(Cc3ccc(Cn4ccccc4=O)cc3)nc2COC)c1F
IC50 [1]: 7.9 nM
microsomal intrinsic clearance [3]: 69 µL/min

Structure (SMILES): COCc1nn(Cc2ccc(Cn3ccccc3=O)cc2)cc1C(=O)NCc1nc(OC)ccc1F
IC50 [1]: 900 nM

Structure (SMILES): NCc1ccc(CNC(=O)c2cnn(Cc3csc(-c4ccccc4)n3)c2)cc1
IC50 [1]: 850 nM

Structure (SMILES): O=C(NCc1c(F)cccc1Cl)c1cnn(Cc2ccc(Cn3ccccc3=O)cc2)c1
IC50 [1]: 31 nM
inhibition [5]: 61%
inhibition [6]: 92%

Structure (SMILES): COc1ccnc(CNC(=O)c2cn(Cc3ccc(Cn4ccccc4=O)cc3)nc2C2CC2)c1F
IC50 [1]: 4.4 nM
microsomal intrinsic clearance [3]: 49 µL/min

microsomal intrinsic clearance [3]: 181 µL/min
Structure (SMILES): Cc1cnn(Cc2ccc(Cn3cc(C(=O)NCc4ccc5c(N)nccc5c4)cn3)cc2)c1

Structure (SMILES): COCc1nn(Cc2ccc(Cn3ccccc3=O)cc2)cc1C(=O)NCc1ncc(Cl)cc1F
IC50 [1]: 160 nM

Structure (SMILES): O=C(NCc1c(Cl)cccc1Cl)c1cnn(Cc2ccc(Cn3ccccc3=O)cc2)c1
IC50 [1]: 40 nM
inhibition [5]: 56%
inhibition [6]: 94%

solubility kinetic [2]: > 110 µg/mL
microsomal intrinsic clearance [3]: 170 µL/min
solubility kinetic [4]: 58 µg/mL (≈ 119 µM)
Structure (SMILES): COc1cccc(CNC(=O)c2cn(Cc3ccc(Cn4ccccc4=O)cc3)nc2C2CC2)c1F

Structure (SMILES): Cc1cc(C(=O)NCc2ccc(CN)cc2)c(C)n1Cc1csc(-c2cccnc2)c1
IC50 [1]: 440 nM

inhibition [5]: 12%
inhibition [6]: 62%
Structure (SMILES): Cc1ccccc1CNC(=O)c1cnn(Cc2ccc(Cn3ccccc3=O)cc2)c1

solubility kinetic [2]: > 120 µg/mL
solubility kinetic [4]: > 120 µg/mL
Structure (SMILES): COc1cccc(CNC(=O)c2cn(Cc3ccc(Cn4ccccc4=O)cc3)nc2N(C)C)c1F
